One data set concerns WT HIV-1 NL4-3. It counts as cell-based. Conditions: MT-4 cells.
Data set [1] concerns HIV-1 NL4-3 integrase Y143C. It counts as cell-based. The note with it: MT-4 cells; IN substitution Y143C.
Data set [2] has as its system HIV-1 NL4-3 integrase N155H. It counts as cell-based. Conditions: MT-4 cells; IN substitution N155H.
Data set [3] deals with HIV-1 NL4-3 integrase E92Q/N155H. The class given is cell-based. Conditions: MT-4 cells; IN substitutions E92Q/N155H.
The test system of data set [4] is HIV-1 NL4-3 integrase T66I. It counts as cell-based. The note with it: MT-4 cells; IN substitution T66I.
For data set [5], the system named is HIV-1 (Group M) isolate 92RW016, subtype A. Put plainly: Antiviral assay in fresh human PBMCs. The class given is cell-based.
Data set [6] deals with HIV-1 (Group M) isolate 91US004, subtype B. Nature of the data set: Antiviral assay in fresh human PBMCs. The class given is cell-based.
Data set [7] relates to HIV-1 (Group M) isolate 98IN022, subtype C. Put plainly: Antiviral assay in fresh human PBMCs. It counts as cell-based.
Data set [8] has as its system HIV-1 (Group M) isolate 93UG067, subtype D. Put plainly: Antiviral assay in fresh human PBMCs. It counts as cell-based.
Data set [9] concerns HIV-1 (Group M) isolate CMU08, subtype E. Put plainly: Antiviral assay in fresh human PBMCs. It counts as cell-based.
Data set [10] has as its system HIV-1 (Group M) isolate 93BR029, subtype F. Put plainly: Antiviral assay in fresh human PBMCs. The class given is cell-based.
Data set [11] deals with HIV-1 (Group M) isolate G3, subtype G. Put plainly: Antiviral assay in fresh human PBMCs. The class given is cell-based.
Data set [12] concerns HIV-1 (Group M) isolate CDC310342, CRF02-AG. Put plainly: Antiviral assay in fresh human PBMCs. The class given is cell-based.
Another data set concerns HIV-2 isolate CDC310319. Put plainly: Antiviral assay in fresh human PBMCs. It counts as cell-based. In outline: (§1)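 Freshly isolated human PBMCs are infected with virus and cultured with test compound. Replication is measured as reverse transcriptase activity in culture supernatants, using a microtiter plate-based RT reaction. EC50 is the concentration giving 50% inhibition, as the mean of three determinations. CC50 is measured in parallel with the tetrazolium dye MTS, and therapeutic index = CC50/EC50.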

The next data set relates to SIV isolate MAC251. Nature of the data set: Antiviral assay in fresh human PBMCs. It counts as cell-based. The note with it: PBMC. The essentials: as §1
Data set [13] concerns HIV-1, HIV-2 and SIV isolates. Put plainly: Antiviral assay in PBMCs, all isolates together. It counts as cell-based. Conditions: PBMC, read-out: mean EC50 (± SD), all isolates.
Data set [14] in a line: Cytotoxicity in human PBMC cultures. It counts as cell-based. The note with it: peripheral blood mononuclear cells (PBMCs). The essentials:
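Freshly isolated human PBMCs are cultured with test compound. Viability is read out with the tetrazolium-based dye MTS, and CC50 is derived from that read-out.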

Data set [15] relates to HIV-1 NL4-3 integrase Q148R. The class given is cell-based. The note with it: MT-4 cells; IN substitution Q148R.
Data set [16] is described as follows: In vitro human liver microsome stability. The class given is in vitro ADME. (In general: Microsomes from liver hold many membrane-bound enzymes, among them those of drug oxidation.)
The next data set deals with CYP3A4 (Homo sapiens, UniProt P08684). Put plainly: Cytochrome P-450 isozyme inhibition assay in human liver microsomes. The class given is in vitro ADME.
For the next data set, the target named is CYP2D6 (Homo sapiens, UniProt P10635). The description is as above. It counts as in vitro ADME.
A further data set deals with CYP2C8 (Homo sapiens, UniProt P10632). Described as above. The class given is in vitro ADME.
The next data set addresses CYP2C9 (Homo sapiens, UniProt P11712). The description is as above. It counts as in vitro ADME.
The target in a further data set is CYP2C19 (Homo sapiens, UniProt P33261). The data set is described as above. The class given is in vitro ADME.
Data set [17] deals with CYP isozymes (3A4, 2D6, 2C8, 2C9, 2C19). Nature of the data set: Activation of CYP isozymes. The class given is in vitro ADME. The note with it: human liver microsomes; CYP 3A4, 2D6, 2C8, 2C9, 2C19.
Data set [18] has as its system UGT in pooled human liver microsomes (UGT 1A1, 1A4, 1A6, 1A9 and 2B7). Nature of the data set: UGT substrate activity in pooled human liver microsomes. The class given is in vitro ADME.
For a further data set, the target named is UGT1A1 (Homo sapiens, UniProt P22309). Nature of the data set: UGT substrate activity with cDNA-expressed isozyme. It counts as in vitro ADME. The note with it: UGT1A1 (BD Biosciences); HPLC.
In the next data set the target is UGT1A3 (Homo sapiens, UniProt P35503). Put plainly: UGT substrate activity with cDNA-expressed isozyme. The note with it: UGT1A3 (BD Biosciences); HPLC. It counts as in vitro ADME.
The next data set addresses UGT1A4 (Homo sapiens, UniProt P22310). Nature of the data set: UGT inhibition study with trifluoperazine as substrate. Conditions: human liver microsomes. It counts as in vitro ADME. In outline: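 Pooled human liver microsomes (0.2 mg/mL protein) were held with alamethicin (0.024 mg/mg protein) in 100 mM potassium phosphate, pH 7.4, with 5 mM MgCl2 at 0 °C for 15 min. Test compound in DMSO (0 to 300 μM) and trifluoperazine substrate were added, with organic solvent <1.6%. Mixtures were preincubated 3 min at 37 °C, then started with UDPGA (final 4 mM) and run 15 min. Acetonitrile stop, centrifugation, HPLC-UV of supernatant.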

A further data set has as its system UGT isozymes. Put plainly: Activation of UGT isozymes in human liver microsomes. The class given is in vitro ADME. The note with it: kinetic studies in human liver microsomes.
[19] abbreviates: Human immunodeficiency virus 1, PBMC, in Homo sapiens, read-out: EC50 (± SD).

We go through seven molecules from article PMC3677213 (Antiviral research, 2013).

Each structure is given as a SMILES string. pEC50, pIC50: −log10 of the molar value. Read-outs that look alike come from different tables or passages of the source.

UGT1A1, sequence (P22309 26-533): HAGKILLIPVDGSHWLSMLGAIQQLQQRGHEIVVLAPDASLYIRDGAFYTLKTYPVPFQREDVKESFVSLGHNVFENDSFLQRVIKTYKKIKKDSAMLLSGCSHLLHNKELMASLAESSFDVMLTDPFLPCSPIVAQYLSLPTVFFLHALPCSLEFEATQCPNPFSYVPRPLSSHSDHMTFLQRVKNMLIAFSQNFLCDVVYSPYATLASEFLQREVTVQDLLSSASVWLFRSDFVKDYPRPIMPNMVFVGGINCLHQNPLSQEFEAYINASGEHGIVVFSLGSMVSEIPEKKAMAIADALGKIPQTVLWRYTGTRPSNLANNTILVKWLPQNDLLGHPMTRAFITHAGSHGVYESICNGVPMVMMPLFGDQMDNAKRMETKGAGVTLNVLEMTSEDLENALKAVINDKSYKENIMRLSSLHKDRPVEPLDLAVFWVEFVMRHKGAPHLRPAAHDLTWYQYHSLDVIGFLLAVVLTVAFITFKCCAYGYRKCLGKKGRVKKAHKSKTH
CYP2C9, sequence (P11712 whole entry): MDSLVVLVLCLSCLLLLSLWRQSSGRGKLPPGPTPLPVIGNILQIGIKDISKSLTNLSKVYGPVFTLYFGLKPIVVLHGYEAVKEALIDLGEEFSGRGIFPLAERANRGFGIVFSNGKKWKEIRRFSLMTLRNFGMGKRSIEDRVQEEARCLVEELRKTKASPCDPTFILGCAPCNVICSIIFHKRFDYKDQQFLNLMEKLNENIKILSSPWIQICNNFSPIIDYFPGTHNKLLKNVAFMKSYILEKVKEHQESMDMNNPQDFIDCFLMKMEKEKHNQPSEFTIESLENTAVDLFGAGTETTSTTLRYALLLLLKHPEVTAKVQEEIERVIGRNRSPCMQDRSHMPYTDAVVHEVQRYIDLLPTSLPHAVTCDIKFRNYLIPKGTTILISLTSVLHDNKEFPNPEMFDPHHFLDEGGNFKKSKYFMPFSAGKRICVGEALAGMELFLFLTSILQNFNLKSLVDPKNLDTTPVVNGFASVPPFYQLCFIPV
CYP2C19, sequence (P33261 whole entry): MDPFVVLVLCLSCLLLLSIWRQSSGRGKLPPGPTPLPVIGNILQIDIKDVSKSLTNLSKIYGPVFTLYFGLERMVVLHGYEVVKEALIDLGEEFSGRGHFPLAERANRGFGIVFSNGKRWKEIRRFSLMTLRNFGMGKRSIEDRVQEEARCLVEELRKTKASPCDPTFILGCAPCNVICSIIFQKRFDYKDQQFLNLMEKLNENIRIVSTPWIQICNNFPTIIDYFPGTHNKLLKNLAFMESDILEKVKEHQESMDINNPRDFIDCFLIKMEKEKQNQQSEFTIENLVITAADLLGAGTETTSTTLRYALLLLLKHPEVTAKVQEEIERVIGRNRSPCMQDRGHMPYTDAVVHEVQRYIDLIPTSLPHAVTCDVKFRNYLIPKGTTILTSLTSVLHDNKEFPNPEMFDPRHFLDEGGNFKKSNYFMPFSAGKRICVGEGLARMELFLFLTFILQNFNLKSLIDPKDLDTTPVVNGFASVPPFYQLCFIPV
UGT1A4, sequence (P22310 29-534): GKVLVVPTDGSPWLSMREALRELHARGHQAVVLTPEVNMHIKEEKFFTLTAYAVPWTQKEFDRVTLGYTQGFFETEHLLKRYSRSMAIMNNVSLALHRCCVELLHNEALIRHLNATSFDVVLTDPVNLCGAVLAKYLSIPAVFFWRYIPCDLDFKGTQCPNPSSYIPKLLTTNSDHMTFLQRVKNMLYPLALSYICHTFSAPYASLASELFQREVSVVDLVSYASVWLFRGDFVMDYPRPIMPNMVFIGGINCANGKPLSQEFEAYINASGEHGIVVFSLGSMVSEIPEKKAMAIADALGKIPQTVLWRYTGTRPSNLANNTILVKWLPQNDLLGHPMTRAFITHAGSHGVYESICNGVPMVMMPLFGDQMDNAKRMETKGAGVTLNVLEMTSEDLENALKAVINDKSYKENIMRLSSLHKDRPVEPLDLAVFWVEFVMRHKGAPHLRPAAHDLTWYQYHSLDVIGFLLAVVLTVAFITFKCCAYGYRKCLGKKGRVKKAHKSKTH
UGT1A3, sequence (P35503 29-534): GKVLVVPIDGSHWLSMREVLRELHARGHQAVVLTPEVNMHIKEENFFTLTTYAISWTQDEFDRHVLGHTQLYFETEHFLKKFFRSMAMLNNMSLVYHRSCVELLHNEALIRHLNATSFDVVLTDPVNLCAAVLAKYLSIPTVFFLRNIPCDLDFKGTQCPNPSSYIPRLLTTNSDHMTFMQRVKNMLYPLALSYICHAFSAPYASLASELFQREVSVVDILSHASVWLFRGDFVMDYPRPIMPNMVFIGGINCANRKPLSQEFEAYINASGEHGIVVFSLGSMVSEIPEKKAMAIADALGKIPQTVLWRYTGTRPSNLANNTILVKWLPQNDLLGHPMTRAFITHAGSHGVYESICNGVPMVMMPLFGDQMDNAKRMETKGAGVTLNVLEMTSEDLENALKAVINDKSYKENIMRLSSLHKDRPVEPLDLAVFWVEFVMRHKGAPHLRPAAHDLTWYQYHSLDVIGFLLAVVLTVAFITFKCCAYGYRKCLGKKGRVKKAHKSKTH
CYP3A4, sequence (P08684 whole entry): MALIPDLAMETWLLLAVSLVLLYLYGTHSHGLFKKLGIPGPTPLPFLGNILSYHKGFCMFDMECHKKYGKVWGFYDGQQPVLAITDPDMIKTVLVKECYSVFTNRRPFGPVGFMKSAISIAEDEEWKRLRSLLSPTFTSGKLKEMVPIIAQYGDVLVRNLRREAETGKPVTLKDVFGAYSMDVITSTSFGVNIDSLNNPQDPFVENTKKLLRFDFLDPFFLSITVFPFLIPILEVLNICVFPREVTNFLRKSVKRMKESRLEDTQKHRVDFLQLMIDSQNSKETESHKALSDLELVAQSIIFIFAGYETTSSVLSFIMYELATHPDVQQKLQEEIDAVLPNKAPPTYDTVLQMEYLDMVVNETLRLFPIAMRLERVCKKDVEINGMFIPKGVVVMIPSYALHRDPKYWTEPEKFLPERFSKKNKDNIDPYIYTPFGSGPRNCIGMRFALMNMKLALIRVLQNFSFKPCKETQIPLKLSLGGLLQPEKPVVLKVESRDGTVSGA
CYP2C8, sequence (P10632 whole entry): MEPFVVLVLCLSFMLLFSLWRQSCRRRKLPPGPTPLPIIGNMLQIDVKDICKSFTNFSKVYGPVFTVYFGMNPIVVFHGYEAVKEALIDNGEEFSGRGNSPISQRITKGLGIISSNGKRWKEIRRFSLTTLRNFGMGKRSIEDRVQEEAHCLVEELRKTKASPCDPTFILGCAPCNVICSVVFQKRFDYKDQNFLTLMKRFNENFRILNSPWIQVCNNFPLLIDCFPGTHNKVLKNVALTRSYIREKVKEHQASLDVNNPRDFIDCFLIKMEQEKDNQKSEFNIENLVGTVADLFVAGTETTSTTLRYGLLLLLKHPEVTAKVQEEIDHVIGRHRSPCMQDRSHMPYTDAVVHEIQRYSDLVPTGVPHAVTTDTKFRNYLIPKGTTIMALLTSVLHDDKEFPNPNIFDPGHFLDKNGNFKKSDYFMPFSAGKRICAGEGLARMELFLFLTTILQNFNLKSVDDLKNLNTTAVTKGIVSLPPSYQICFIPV
CYP2D6, sequence (P10635 whole entry): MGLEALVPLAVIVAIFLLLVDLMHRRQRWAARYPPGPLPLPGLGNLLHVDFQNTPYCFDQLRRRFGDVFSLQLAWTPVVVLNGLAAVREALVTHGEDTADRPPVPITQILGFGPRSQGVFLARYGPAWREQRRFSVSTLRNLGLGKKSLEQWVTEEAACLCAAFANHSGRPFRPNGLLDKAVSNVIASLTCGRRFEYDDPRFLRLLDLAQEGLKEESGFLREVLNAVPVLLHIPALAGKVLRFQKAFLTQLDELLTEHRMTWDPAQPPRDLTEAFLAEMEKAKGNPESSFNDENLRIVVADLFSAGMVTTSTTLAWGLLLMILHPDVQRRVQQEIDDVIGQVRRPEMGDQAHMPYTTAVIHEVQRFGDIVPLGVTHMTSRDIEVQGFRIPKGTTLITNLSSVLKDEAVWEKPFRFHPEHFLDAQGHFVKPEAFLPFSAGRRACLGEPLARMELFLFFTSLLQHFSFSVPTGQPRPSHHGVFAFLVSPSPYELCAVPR

`Cc1cn([C@H]2C[C@H](N=[N+]=[N-])[C@@H](CO)O2)c(=O)[nH]c1=O` [AZT]: the “EC50 fold change compared to wild-type virus” value (“EC50 fold change” below) is 1.0 with WT HIV-1 NL4-3; 1.18 in [1]; 3.29 in data set [2]; 3.45 in [3]; 1.0 in data set [4].

As a reminder, the pEC50 is the EC50 on a negative log10 scale, so that one unit is a factor of ten. Usually CC50 stands for the concentration giving 50% cytotoxicity. A higher CC50 goes with better tolerance by the cells. A word on the pIC50: it is the IC50 on a negative log10 scale, so that one unit is a factor of ten. A higher pIC50 goes with a small IC50. By inhibition is commonly meant the change of the read-out against control, counted positive when it falls. A low value points to little suppression. Consider `O=C(C=C(O)c1cc(Cc2c(F)cccc2F)cn(Cc2ccccc2F)c1=O)C(=O)NN1CCCC1=O` [Compound 1, 4-(5-(2,6-difluorobenzyl)-1-(2-fluorobenzyl)-2-oxo-1,2-dihydropyridin-3-yl)-4-hydroxy-2-oxo-N-(2-oxopyrrolidin-1-yl)but-3-enamide], for which the pEC50 in [5] (setting [19]) is 7.68; in data set [6] (setting [19]) it was 8.16; in [7] (setting [19]), 7.53; in data set [8] (setting [19]), 7.31; in [9] (setting [19]) it was 7.28; in [10] (setting [19]), 7.74. Moreover, the pEC50 was 7.46 in [11] (setting [19]); 7.48 in [12] (setting [19]); 7.07 with HIV-2 isolate CDC310319 (Human immunodeficiency virus 2, PBMC, in Homo sapiens, read-out: EC50 (± SD)); 7.72 in the data set with SIV isolate MAC251 (Simian immunodeficiency virus, in Homo sapiens, read-out: EC50 (± SD)); 7.46 in data set [13]. Besides, the “Therapeutic Index (CC50/EC50)” value in data set [5] (PBMC, isolate 92RW016, subtype A) is 4,625; in data set [6] (PBMC, isolate 91US004, subtype B), 13,962; in data set [7] (PBMC, isolate 98IN022, subtype C), 3,228; in data set [8] (PBMC, isolate 93UG067, subtype D) it was 1,984; in data set [9] (PBMC, isolate CMU08, subtype E) it was 1,836; in data set [10] (PBMC, isolate 93BR029, subtype F), 5,257. The “Therapeutic Index (CC50/EC50)” value in data set [11] (PBMC, isolate G3, subtype G) is 2,756; in data set [12] (PBMC, isolate CDC310342, CRF02-AG), 2,880; in the data set with HIV-2 isolate CDC310319 (PBMC, HIV-2 isolate CDC310319) it was 1,119; in the data set with SIV isolate MAC251 (SIV isolate MAC251) it was 5,037. Besides, it took 96200 nM to reach half-maximal cytotoxicity in data set [14] (CC50). Also, the “EC50 fold change” value in the data set on WT HIV-1 NL4-3 stood at 1.0; in data set [1], 1.87; in data set [2] it was 8.20; in data set [15], 18.8; in data set [3], 6.13; in data set [4], 5.20. In addition, the “stability in pooled human liver microsomes” value in data set [16] (50 μM, 0.5 mg/mL protein, NADPH, 37 °C) is given as “relatively stable”. Also, the pIC50 against CYP3A4, on CYP2D6, at CYP2C8, at CYP2C9 and against CYP2C19 was less than 3.70 each time. The molecule also came in with an inhibition at 30 min, 200 μM on CYP2C9 (human, liver microsomes, pH 7.4, probe tolbutamide 500 μM) of 15.5%. In addition, the “activation of CYP isozymes” value in data set [17] is recorded as “not an activator”. Also, the “Glucuronide (formed)” value (in [18]; on UGT1A1; at UGT1A3) was “None^a” in each case. Also, the “inhibition of UGT1A4” value at UGT1A4 is reported as “not an inhibitor”. Further, the “activation of UGT isozymes” value with UGT isozymes was “no indication of the activation”.

With `COc1cc2c(cc1Cc1cccc(Cl)c1F)c(=O)c(C(=O)O)cn2[C@H](CO)C(C)C` [Elvitegravir, elvitegravir], the “EC50 fold change” value turned out to be 1.0 in the data set on WT HIV-1 NL4-3; 46.7 in [1]; 200 in [2]; 96.1 in [15]; 134 in data set [3]; 5.5 in data set [4].

As for `C[C@]12CC[C@@H]3c4ccc(O)cc4CC[C@H]3[C@@H]1CC[C@@H]2O` [Estradiol, reference compound], the “Glucuronide (formed)” value in [18] is recorded as “Glucuronides (two)”; on UGT1A1, “Glucuronide”.

Take `Cc1cc(=O)oc2cc(O)ccc12` [Methylumbelliferone, 4-methylumbelliferone]: the “Glucuronide (formed)” value in data set [18] was “Glucuronide”.

With `CN1CCN(CCCN2c3ccccc3Sc3ccc(C(F)(F)F)cc32)CC1` [Trifluoperazine], the “Glucuronide (formed)” value in [18] (pHLM (Xenotech), HPLC) is given as “N-Glucuronide”.

As a reminder, the share remaining is the share of the starting amount still present when the sample was taken. High values mean less turnover, low ones more turnover. For orientation: Km means the substrate concentration at which the rate is half of its maximum. Regarding `Cc1ncc2n1-c1ccc(Cl)cc1C(c1ccccc1F)=NC2` [midazolam], the fraction remaining at 1 h in data set [16] (human, microsomes, pH 7.4) is 61.5%. Further, in data set [16] (human, pH 7.4), the Km was found to be 2.52 µM.
